Experimental data published in ChEMBL document CHEMBL1124296, “Molecular basis for bleomycin amplification: conformational and stereoelectronic effects in unfused amplifiers” (J Med Chem, 1988).

The molecules below were run on Calf thymus DNA (assay: Binding constant to DNA measured spectrophotometrically). Conditions: Bos taurus.
Assay type: nucleic-acid assay
Outline: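 Calf thymus DNA, stripped of residual protein and dialyzed into PIPES 00 buffer (0.01 M PIPES, 0.001 M EDTA, NaOH to pH 7.00, [Na⁺] 0.019 M). DNA-P concentration was read at 260 nm with ε 6600 M⁻¹ cm⁻¹. Equilibrium binding constants were obtained spectrophotometrically by an earlier-reported procedure.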

| SMILES | K |
| --- | --- |
| Cc1cc(-c2cccs2)nc(SCCN(C)C)n1 | 24800 M⁻¹ |
| CN(C)CCSc1nccc(-c2ccco2)n1 | 3500 M⁻¹ |
| CN(C)CCSc1nccc(-c2ccccc2)n1 | 8600 M⁻¹ |
| CN(C)CCSc1nccc(-c2cccn2C)n1 | 10100 M⁻¹ |
| CN(C)CCOc1ccc(-c2ccccc2)cc1 | 3000 M⁻¹ |
| CN(C)CCNc1nccc(-c2nccs2)n1 | 3900 M⁻¹ |
| CN(C)CCOc1ccccc1-c1ccccc1 | 3000 M⁻¹ |
| Cc1ccnc(-c2cc(COCCN(C)C)ccn2)c1 | 3000 M⁻¹ |
| CSc1nc(NCCN(C)C)cc(-c2cccs2)n1 | 6800 M⁻¹ |
| CN(C)CCOc1cccc(-c2ccccc2)c1 | 3000 M⁻¹ |
| Cc1cnc(SCCN(C)C)nc1-c1cccs1 | 48000 M⁻¹ |

Next, values leading:

| K | SMILES |
| --- | --- |
| 9250 M⁻¹ | CN(C)CCSc1nccc(-c2nccs2)n1 |
| 4400 M⁻¹ | CN(C)CCNc1nccc(-c2cccs2)n1 |
| 18700 M⁻¹ | CN(C)CCSc1nccc(-c2cccs2)n1 |
| 3400 M⁻¹ | CN(C)CCOc1nccc(-c2cccs2)n1 |
| 13700 M⁻¹ | CSc1cc(-c2cccs2)nc(NCCN(C)C)n1 |
